In ChEMBL document CHEMBL3124822, “Discovery of a rapidly metabolized, long-acting β(2) adrenergic receptor agonist with a short onset time incorporating a sulfone group suitable for once-daily dosing” (J Med Chem, 2014):

What was measured:
Rattus norvegicus = assay: Clearance in Han Wistar rat at 0.25 mg/kg, iv up to 7 hrs by LC-MS/MS analysis relative to liver blood flow; type: ADME, organism-based; set-up: dose 0.25 mg/kg, route intravenous; details: in vivo
Procedure, shortened: (§1)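 Han Wistar rats dosed 0.25 mg/kg intravenously; plasma sampled at various times up to 7 h postdose. Clearance expressed as percentage of liver blood flow.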

Liver microsome = assay: Clearance in dog liver microsomes; type: ADME, Canis lupus familiaris
Procedure, shortened: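 Compound incubated with liver microsomes; in vitro metabolic clearance expressed as (mL/min)/g liver.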

Hepatocyte [1] = assay: Drug metabolism in human hepatocytes assessed as metabolite M12 formation at 12.5 uM after 2 hrs by LC-MS/MS analysis; type: ADME, cell-based
Procedure, shortened: (§2)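 Human hepatocytes incubated with substrate at 12.5 μM for 2 h. Products characterized by LC–MS/MS on a C18 column, 5–95% acetonitrile gradient in water with 0.1% formic acid over 8 min. Metabolites numbered by elution order. Abundance is semiquantitative from peak heights (low/medium/high), assuming equal analyte response.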

Hepatocyte [2] = assay: Drug metabolism in human hepatocytes assessed as metabolite M7 formation at 12.5 uM after 2 hrs by LC-MS/MS analysis; type: ADME, cell-based; procedure, shortened: as §2
[3] = Volume of distribution at steady state in beagle dog at 0.05 mg/kg, iv up to 8 hrs by LC-MS/MS analysis; type: ADME, organism-based, Canis lupus familiaris; set-up: dose 0.05 mg/kg, route intravenous; details: in vivo, read-out: Vdss
Procedure, shortened: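 Beagle dogs dosed 0.05 mg/kg intravenously; plasma collected at various time points up to 8 h postdose.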

[4] = target: T1, 5-hydroxytryptamine receptor 1A (Homo sapiens, UniProt P08908); assay: Binding affinity to human 5HT1A receptor
T1 sequence (P08908 whole entry): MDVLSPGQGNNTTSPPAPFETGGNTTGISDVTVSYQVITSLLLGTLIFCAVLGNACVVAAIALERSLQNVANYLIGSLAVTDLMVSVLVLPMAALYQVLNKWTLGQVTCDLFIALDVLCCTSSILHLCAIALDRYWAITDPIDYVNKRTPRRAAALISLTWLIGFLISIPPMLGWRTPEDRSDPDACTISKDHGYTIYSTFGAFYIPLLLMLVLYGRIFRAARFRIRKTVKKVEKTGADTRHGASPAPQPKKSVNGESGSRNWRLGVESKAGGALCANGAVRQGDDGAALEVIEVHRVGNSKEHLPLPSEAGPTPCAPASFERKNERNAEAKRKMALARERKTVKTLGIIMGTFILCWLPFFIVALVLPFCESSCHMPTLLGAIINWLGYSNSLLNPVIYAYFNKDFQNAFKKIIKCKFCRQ

[5] = Plasma protein binding in dog; type: ADME, cell-free, Canis lupus familiaris; details: read-out: PPB (converted)
Cytochrome P450 2C19 = Cytochrome P450 2C19 (Homo sapiens, UniProt P33261); assay: Inhibition of human CYP2C19 expressed in Escherichia coli; type: ADME
Procedure, shortened: (§3)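 Human CYP isoforms expressed in E. coli; IC50 from n = 3. Probe substrates diethoxyfluorescein and 7-benzyloxyquinoline are stated for CYP3A4.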

Cavia porcellus [6] = assay: Bronchodilatory activity in guinea pig assessed as inhibition of histamine-induced bronchoconstriction administered via nebulization 2 mins prior to histamine challenge; type: functional
Procedure, shortened: (§4)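 Conscious guinea pigs, n = 24 per group, given test agonist as a nebulized solution in dimethylacetamide–saline vehicle (2 min nebulization) before histamine (10 mM, nebulized 1.3 min) in a whole-body plethysmograph. PenH recorded for 15 min as index of airway obstruction. Dose expressed as nebulizer concentration; duration taken as time to 50% recovery.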

Cytochrome P450 3A4 [7] = target: T2, Cytochrome P450 3A4 (Homo sapiens, UniProt P08684); assay: Inhibition of human CYP3A4 expressed in Escherichia coli using 7-benzyloxyquinoline as substrate; type: ADME; procedure, shortened: as §3
L5178Y = assay: Genotoxicity against mouse L5178Y cells in presence of rat liver metabolic activation system; type: toxicity, cell-based
Procedure, shortened: (§5)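 Acetate and 4-biphenylsulfonate salts screened in Ames and mouse lymphoma L5178Y assays, with and without a rat liver metabolic activation system.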

[8] = Plasma clearance in Han Wistar rat at 0.25 mg/kg, iv up to 7 hrs by LC-MS/MS analysis; type: ADME, organism-based; set-up: dose 0.25 mg/kg, route intravenous; procedure, shortened: as §1
Hepatocyte [9] = assay: Drug metabolism in human hepatocytes assessed as metabolite M15 formation at 12.5 uM after 2 hrs by LC-MS/MS analysis; type: ADME, cell-based; procedure, shortened: as §2
Salmonella typhimurium = assay: Genotoxicity in Salmonella typhimurium by Ames assay; type: toxicity, organism-based; details: salmonella enterica subsp. enterica serovar typhimurium; procedure, shortened: as §5
Hepatocyte [10] = assay: Drug metabolism in human hepatocytes assessed as metabolite M10 formation at 12.5 uM after 2 hrs by LC-MS/MS analysis; type: ADME, cell-based; procedure, shortened: as §2
[11] = Ratio of drug uptake from blood to plasma in rat; type: ADME
Procedure, shortened: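 In vitro partitioning of the compound into the cellular fraction of rat, dog and human blood, reported as the blood:plasma ratio.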

Cavia porcellus [12] = assay: Bronchodilatory activity in guinea pig assessed as duration of action of inhibition of histamine-induced bronchoconstriction at EC90 administered via nebulization 2 mins prior to histamine challenge; type: functional; procedure, shortened: as §4
Cytochrome P450 3A4 [13] = target: T2, Cytochrome P450 3A4; assay: Inhibition of human CYP3A4 expressed in Escherichia coli using diethoxyfluorescein as substrate; type: ADME; procedure, shortened: as §3
Hepatocyte [14] = assay: Drug metabolism in human hepatocytes assessed as metabolite M1 formation at 12.5 uM after 2 hrs by LC-MS/MS analysis; type: ADME, cell-based; procedure, shortened: as §2

T2 sequence (P08684 whole entry): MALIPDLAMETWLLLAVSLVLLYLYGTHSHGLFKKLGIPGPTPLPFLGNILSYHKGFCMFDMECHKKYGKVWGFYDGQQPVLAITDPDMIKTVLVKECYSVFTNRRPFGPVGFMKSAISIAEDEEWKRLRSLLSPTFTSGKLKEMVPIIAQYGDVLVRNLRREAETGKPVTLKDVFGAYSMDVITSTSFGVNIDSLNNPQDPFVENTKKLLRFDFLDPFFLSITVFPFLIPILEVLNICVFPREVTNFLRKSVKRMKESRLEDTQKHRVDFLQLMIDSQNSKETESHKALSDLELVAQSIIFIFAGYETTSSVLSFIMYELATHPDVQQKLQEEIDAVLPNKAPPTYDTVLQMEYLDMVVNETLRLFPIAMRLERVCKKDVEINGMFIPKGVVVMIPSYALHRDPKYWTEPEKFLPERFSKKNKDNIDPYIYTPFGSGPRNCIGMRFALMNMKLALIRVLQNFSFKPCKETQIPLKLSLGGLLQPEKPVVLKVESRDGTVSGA
Chain of Cytochrome P450 2C19 (P33261 whole entry, canonical isoform): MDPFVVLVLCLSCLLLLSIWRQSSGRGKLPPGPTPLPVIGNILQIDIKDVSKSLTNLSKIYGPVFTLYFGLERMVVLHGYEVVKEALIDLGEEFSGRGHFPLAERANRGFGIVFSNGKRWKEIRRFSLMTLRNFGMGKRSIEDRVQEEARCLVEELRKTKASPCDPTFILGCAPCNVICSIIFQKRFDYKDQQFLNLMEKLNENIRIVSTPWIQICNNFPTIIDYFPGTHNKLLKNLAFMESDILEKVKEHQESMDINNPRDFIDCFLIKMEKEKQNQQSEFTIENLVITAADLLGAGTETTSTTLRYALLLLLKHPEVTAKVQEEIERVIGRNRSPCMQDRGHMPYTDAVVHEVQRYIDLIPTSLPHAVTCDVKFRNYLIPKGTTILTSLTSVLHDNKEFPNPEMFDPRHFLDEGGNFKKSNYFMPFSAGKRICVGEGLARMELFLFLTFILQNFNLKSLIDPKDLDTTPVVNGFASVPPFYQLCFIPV

For CC(=O)O.O=S(=O)(c1cccc(CCCCOCCCCCCNC[C@H](O)c2ccc(O)c(CO)c2)c1)C1CCCC1, the CL (Rattus norvegicus) was 62%, the CLH (Liver microsome) was 5 mL/min/g and the Drug metabolism (Hepatocyte [1]) was “Active”. The Drug metabolism (Hepatocyte [2]) was “Active”, the Vd [3] was 0.1 L/kg and the IC50 [4] was 100 nM. The fraction unbound [5] was 0.03, the IC50 (Cytochrome P450 2C19) was > 10000 nM and the EC90 (Cavia porcellus [6]) was 10000 nM. The IC50 (Cytochrome P450 3A4 [7]) was 3800 nM, the Activity (L5178Y) was “Non-toxic” and the clearance [8] was 53 mL/min/kg. The Drug metabolism (Hepatocyte [9]) was “Active”, the Activity (Salmonella typhimurium) was “Non-toxic” and the Drug metabolism (Hepatocyte [10]) was “Active”. The blood plasma ratio [11] was 1.3, the Time (Cavia porcellus [12]) was 20 h and the IC50 (Cytochrome P450 3A4 [13]) was 1600 nM. The Drug metabolism (Hepatocyte [14]) was “Active”.
